Measured values as given in ChEMBL document CHEMBL3112486, “Novel class of benzoic acid ester derivatives as potent PDE4 inhibitors for inhaled administration in the treatment of respiratory diseases” (J Med Chem, 2014).

Legend:
Phosphodiesterase 4 [1] = target: T1, Phosphodiesterase 4 (Homo sapiens, UniProt P27815+Q08499+Q07343+Q08493); assay: Inhibition of PDE4 isolated from human U937 cells assessed as […] by LANCE assay; assay type: cell-free; conditions: u-937
Phosphodiesterase 4 [2] = target: T1, Phosphodiesterase 4; assay: Inhibition of PDE4 activity in human PBMC assessed as inhibition of LPS-induced TNFalpha release after 18 hrs by ELISA
Procedure, shortened: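 Human PBMCs plated at 10^5 cells/well in RPMI 1640 without phenol red plus 10% FBS, at 37 °C, 5% CO2. Compound added at 10^-15 to 10^-6 M (final DMSO 0.2%), with E. coli LPS at 3 ng/mL final, for 18 h. TNFα in supernatant measured by paired-antibody ELISA. IC50 from four-parameter logistic nonlinear regression, reported with 95% confidence intervals.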

[3] = n-Octanol-buffer partition coefficient, log D of the compound at pH 7.4 by shake-flask method

Row | Structure (SMILES) | IC50 (Phosphodiesterase 4 [1]) [nM] | IC50 (Phosphodiesterase 4 [2]) [nM] | logD [3]
1 | N#Cc1ccc(C(=O)O[C@@H](Cc2c(Cl)c[n+]([O-])cc2Cl)c2ccc(OC(F)F)c(OCC3CC3)c2)cc1 | 0.41 | 2.1 | –
2 | O=C(O[C@@H](Cc1c(Cl)c[n+]([O-])cc1Cl)c1ccc(OC(F)F)c(OCC2CC2)c1)c1ccc(OC(F)F)c(OCC2CC2)c1 | 0.22 | 1.1 | –
3 | O=C(O[C@@H](Cc1c(Cl)c[n+]([O-])cc1Cl)c1ccc(OC(F)F)c(OCC2CC2)c1)c1ccc(O)c(OCC2CC2)c1 | 0.04 | 0.85 | –
4 | COc1ccc(C(=O)O[C@@H](Cc2c(Cl)c[n+]([O-])cc2Cl)c2ccc(OC(F)F)c(OCC3CC3)c2)cc1NC(C)=O | 0.08 | 0.67 | –
5 | CCCC(=O)OC(Cc1c(Cl)cncc1Cl)c1ccc(OC(F)F)c(OCC2CC2)c1 (racemic) | 1.74 | – | –
6 | COc1ccc(C(=O)O[C@@H](Cc2c(Cl)c[n+]([O-])cc2Cl)c2ccc(OC(F)F)c(OCC3CC3)c2)c(NS(C)(=O)=O)c1 | 0.73 | > 60 | –
7 | COc1cc(NS(C)(=O)=O)cc(C(=O)O[C@@H](Cc2c(Cl)c[n+]([O-])cc2Cl)c2ccc(OC(F)F)c(OCC3CC3)c2)c1 | 0.17 | 0.13 | –
8 | CS(=O)(=O)Nc1ccc(C(=O)O[C@@H](Cc2c(Cl)c[n+]([O-])cc2Cl)c2ccc(OC(F)F)c(OCC3CC3)c2)cc1OCc1ccccc1 | 0.56 | 0.99 | –
9 | CS(=O)(=O)Nc1ccc(C(=O)O[C@@H](Cc2c(Cl)c[n+]([O-])cc2Cl)c2ccc(OC(F)F)c(OCC3CC3)c2)cc1CO | 0.03 | 1.05 | –
10 | O=C(O[C@@H](Cc1c(Cl)c[n+]([O-])cc1Cl)c1ccc(OC(F)F)c(OCC2CC2)c1)c1ccccc1 | 0.072 | 1.71 | –
11 | Cc1ccc(C(=O)O[C@@H](Cc2c(Cl)c[n+]([O-])cc2Cl)c2ccc(OC(F)F)c(OCC3CC3)c2)cc1 | 0.1 | 0.66 | –
12 | O=C(O[C@@H](Cc1c(Cl)c[n+]([O-])cc1Cl)c1ccc(OC(F)F)c(OCC2CC2)c1)c1ccc(CO)c(OCC2CC2)c1 | 0.08 | 0.69 | –
13 | CS(=O)(=O)Nc1cc(C(=O)O[C@@H](Cc2c(Cl)c[n+]([O-])cc2Cl)c2ccc(OC(F)F)c(OCC3CC3)c2)ccc1OCC1CC1 | 0.13 | 0.12 | –
14 | [O-][n+]1cc(Cl)c(C[C@H](O)c2ccc(OC(F)F)c(OCC3CC3)c2)c(Cl)c1 | 9.44 | 479 | –
15 | COc1ccc(C(=O)O[C@@H](Cc2c(Cl)c[n+]([O-])cc2Cl)c2ccc(OC(F)F)c(OCC3CC3)c2)cc1 | 0.14 | 0.47 | –
16 | CS(=O)(=O)Nc1cccc(C(=O)O[C@@H](Cc2c(Cl)c[n+]([O-])cc2Cl)c2ccc(OC(F)F)c(OCC3CC3)c2)c1OCC1CC1 | 0.18 | 1.31 | –
17 | COc1ccc(C(=O)O[C@@H](Cc2c(Cl)c[n+]([O-])cc2Cl)c2ccc(OC(F)F)c(OCC3CC3)c2)cc1NS(C)(=O)=O | 0.04 | 0.06 | –
18 | Nc1ccc(C(=O)O[C@@H](Cc2c(Cl)c[n+]([O-])cc2Cl)c2ccc(OC(F)F)c(OCC3CC3)c2)cc1OCC1CC1 | 0.09 | 0.11 | –
19 | O=C(Cc1ccccc1)OC(Cc1c(Cl)cncc1Cl)c1ccc(OC(F)F)c(OCC2CC2)c1 (racemic) | 1.06 | – | –
20 | O=C(O/C(=C\c1c(Cl)cncc1Cl)c1ccc(OC(F)F)c(OCC2CC2)c1)c1ccc(OC(F)F)c(OCC2CC2)c1 | 1.18 | – | –
21 | CC(=O)OC(Cc1c(Cl)cncc1Cl)c1ccc(OC(F)F)c(OCC2CC2)c1 (racemic) | 4.09 | – | –
22 | CS(=O)(=O)Nc1cc(OCC2CC2)cc(C(=O)O[C@@H](Cc2c(Cl)c[n+]([O-])cc2Cl)c2ccc(OC(F)F)c(OCC3CC3)c2)c1 | 0.06 | 0.92 | –
23 | O=C(O[C@H](Cc1c(Cl)cncc1Cl)c1ccc(OC(F)F)c(OCC2CC2)c1)c1ccc(OC(F)F)c(OCC2CC2)c1 | 44 | – | –
24 | Cc1cc(C(=O)O[C@@H](Cc2c(Cl)c[n+]([O-])cc2Cl)c2ccc(OC(F)F)c(OCC3CC3)c2)ccc1NS(C)(=O)=O | 0.05 | 0.41 | –
25 | COc1ccc(C(=O)O[C@@H](Cc2c(Cl)c[n+]([O-])cc2Cl)c2ccc(OC(F)F)c(OCC3CC3)c2)cc1Oc1ccccc1 | 0.21 | 1.36 | –
26 | CS(=O)(=O)Nc1ccc(OCC2CC2)c(C(=O)O[C@@H](Cc2c(Cl)c[n+]([O-])cc2Cl)c2ccc(OC(F)F)c(OCC3CC3)c2)c1 | 0.4 | 4.9 | –
27 | COc1ccc(C(=O)O[C@@H](Cc2c(Cl)c[n+]([O-])cc2Cl)c2ccc(OC(F)F)c(OCC3CC3)c2)cc1O | 0.08 | 0.75 | –

Row | Structure (SMILES) | IC50 (Phosphodiesterase 4 [1]) [nM] | IC50 (Phosphodiesterase 4 [2]) [nM] | logD [3]
28 | COc1ccc(C(=O)O[C@@H](Cc2c(Cl)c[n+]([O-])cc2Cl)c2ccc(OC(F)F)c(OCC3CC3)c2)cc1OC | 0.07 | 0.12 | –
29 | O=C(CCCc1ccccc1)OC(Cc1c(Cl)cncc1Cl)c1ccc(OC(F)F)c(OCC2CC2)c1 (racemic) | 1.34 | – | –
30 | COc1cc(C(=O)O[C@@H](Cc2c(Cl)c[n+]([O-])cc2Cl)c2ccc(OC(F)F)c(OCC3CC3)c2)ccc1NS(C)(=O)=O | 0.06 | 0.38 | –
31 | O=C(O[C@@H](Cc1c(Cl)c[n+]([O-])cc1Cl)c1ccc(OC(F)F)c(OCC2CC2)c1)c1ccc(NS(=O)(=O)C2CC2)c(OCC2CC2)c1 | 0.15 | 0.34 | –
32 | CS(=O)(=O)Nc1ccc(C(=O)O[C@@H](Cc2c(Cl)c[n+]([O-])cc2Cl)c2ccc(OC(F)F)c(OCC3CC3)c2)c(OCC2CC2)c1 | 0.26 | 1.96 | –
33 | COc1cc(NS(C)(=O)=O)ccc1C(=O)O[C@@H](Cc1c(Cl)c[n+]([O-])cc1Cl)c1ccc(OC(F)F)c(OCC2CC2)c1 | 0.06 | 0.43 | –
34 | CNS(=O)(=O)c1cc(C(=O)O[C@@H](Cc2c(Cl)c[n+]([O-])cc2Cl)c2ccc(OC(F)F)c(OCC3CC3)c2)ccc1OC | 0.03 | 0.25 | –
35 | O=C(O[C@H](Cc1c(Cl)c[n+]([O-])cc1Cl)c1ccc(OC(F)F)c(OCC2CC2)c1)c1ccc(OC(F)F)c(OCC2CC2)c1 | 2.43 | – | –
36 | O=C(O[C@@H](Cc1c(Cl)c[n+]([O-])cc1Cl)c1ccc(OC(F)F)c(OCC2CC2)c1)c1ccc([N+](=O)[O-])c(OCC2CC2)c1 | 0.21 | 0.69 | –
37 | CC(=O)Nc1ccc(C(=O)O[C@@H](Cc2c(Cl)c[n+]([O-])cc2Cl)c2ccc(OC(F)F)c(OCC3CC3)c2)cc1OCC1CC1 | 0.24 | 0.21 | –
38 | O=C(O[C@@H](Cc1c(Cl)cncc1Cl)c1ccc(OC(F)F)c(OCC2CC2)c1)c1ccc(OC(F)F)c(OCC2CC2)c1 | 1.9 | – | –
39 | COc1ccc(NS(C)(=O)=O)c(C(=O)O[C@@H](Cc2c(Cl)c[n+]([O-])cc2Cl)c2ccc(OC(F)F)c(OCC3CC3)c2)c1 | 0.4 | > 60 | –
40 | Cc1ccc(O)c(C(=O)N[C@H]2CC[C@@H](NC(=O)c3cc(F)cnc3Oc3ccc(F)c(F)c3)CC2)c1 [UK-500001] | – | – | 4.27
41 | O=C(O[C@@H](Cc1c(Cl)c[n+]([O-])cc1Cl)c1ccc(OC(F)F)c(OCC2CC2)c1)c1ccc(C(=O)O)c(OCC2CC2)c1 | 0.05 | 0.3 | –
42 | COc1ccc(C(=O)O[C@@H](Cc2c(Cl)c[n+]([O-])cc2Cl)c2ccc(OC(F)F)c(OCC3CC3)c2)cc1S(=O)(=O)N(C)C | 0.03 | 1.85 | –
43 | COc1ccc(C(=O)O[C@@H](Cc2c(Cl)c[n+]([O-])cc2Cl)c2ccc(OC(F)F)c(OCC3CC3)c2)cc1OC(C)=O | 0.05 | 0.96 | –
44 | COc1ccc(NS(C)(=O)=O)cc1C(=O)O[C@@H](Cc1c(Cl)c[n+]([O-])cc1Cl)c1ccc(OC(F)F)c(OCC2CC2)c1 | 0.04 | 0.89 | –
45 | COc1cccc(NS(C)(=O)=O)c1C(=O)O[C@@H](Cc1c(Cl)c[n+]([O-])cc1Cl)c1ccc(OC(F)F)c(OCC2CC2)c1 | 6.83 | > 60 | –
46 | CS(=O)(=O)Nc1ccc(C(=O)O[C@@H](Cc2c(Cl)c[n+]([O-])cc2Cl)c2ccc(OC(F)F)c(OCC3CC3)c2)cc1 | 0.05 | 0.13 | –
47 | COc1ccc(C(=O)O[C@@H](Cc2c(Cl)c[n+]([O-])cc2Cl)c2ccc(OC(F)F)c(OCC3CC3)c2)cc1OCC1CC1 | 0.05 | 0.04 | –
48 | O=C(O[C@@H](Cc1c(Cl)c[n+]([O-])cc1Cl)c1ccc(OC(F)F)c(OCC2CC2)c1)c1ccc(C(F)(F)F)cc1 | 0.2 | 21 | –
49 | Cc1ccc(C(=O)O[C@@H](Cc2c(Cl)c[n+]([O-])cc2Cl)c2ccc(OC(F)F)c(OCC3CC3)c2)cc1NS(C)(=O)=O | 0.03 | 0.96 | –
50 | CN(C)c1ccc(C(=O)O[C@@H](Cc2c(Cl)c[n+]([O-])cc2Cl)c2ccc(OC(F)F)c(OCC3CC3)c2)cc1OCC1CC1 | 0.31 | 0.63 | –
51 | O=C(OC(Cc1c(Cl)cncc1Cl)c1ccc(OC(F)F)c(OCC2CC2)c1)c1ccccc1 (racemic) | 1.14 | – | –
52 | CS(=O)(=O)Nc1cc(C(=O)O[C@@H](Cc2c(Cl)c[n+]([O-])cc2Cl)c2ccc(OC(F)F)c(OCC3CC3)c2)ccc1OCc1ccccc1 | 0.32 | 0.53 | –
53 | O=C(O[C@@H](Cc1c(Cl)c[n+]([O-])cc1Cl)c1ccc(OC(F)F)c(OCC2CC2)c1)c1ccc(Cl)cc1 | 0.16 | 1.85 | –
